Source: ChEMBL document CHEMBL1124662, “Antiinflammatory activity of a series of substituted 2,3-dihydro-6-hydroxypyrimido[2,1-f]purine-4,8(1H,9H)-diones” (J Med Chem, 1989)
“And” between values parts separate entries of the source, which are not always exact repeats. Identical values can stand only once.

Legend:
Rattus norvegicus [1] = assay: Antiinflammatory activity against reverse passive Arthus reaction-synovitis in rat at dose of 50 mg/kg per orally.; type: functional; settings: po
Procedure, shortened: (§1)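 Lewis rats dosed orally with drug or placebo 1 h before iv bovine serum albumin in saline, then 0.54 mg rabbit anti-BSA antibody intraarticular in one knee, saline in the other, under light anesthesia. Second oral dose at 3 h; the dose used is the total given before and after induction.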

Rattus norvegicus [2] = assay: Prophylactic anti-inflammatory activity in adjuvant arthritic rat at 12.5 mg/kg in noninjected 1 degree paw; type: functional
Procedure, shortened: (§2)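 Heat-killed Mycobacterium tuberculosis ground and homogenized in paraffin oil (6 mg/mL); 0.1 mL injected into left hind paw. Drug dosed 1 h before challenge, then daily for 21 consecutive days; controls received methylcellulose. Both hind paw volumes measured by plethysmograph immediately and on day 21; % inhibition of Δ paw volume.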

Rattus norvegicus [3] = assay: Prophylactic anti-inflammatory activity in adjuvant arthritic rat at 12.5 mg/kg in noninjected 2 degree paw; type: functional; procedure, shortened: as §2
Rattus norvegicus [4] = assay: Prophylactic antiinflammatory activity against adjuvant arthritic rat at dose of 25 mg/kg in noninjected 1 degree paw.; type: functional; procedure, shortened: as §2
Rattus norvegicus [5] = assay: Prophylactic antiinflammatory activity against adjuvant arthritic rat at dose of 25 mg/kg in noninjected 2 degree paw.; type: functional; procedure, shortened: as §2
Rattus norvegicus [6] = assay: Prophylactic antiinflammatory activity against adjuvant arthritic rat at dose of 50 mg/kg in noninjected 1 degree paw.; type: functional; procedure, shortened: as §2
Rattus norvegicus [7] = assay: Prophylactic antiinflammatory activity against adjuvant arthritic rat at dose of 50 mg/kg in noninjected 2 degree paw.; type: functional; procedure, shortened: as §2
Rattus norvegicus [8] = assay: Prophylactic anti-inflammatory activity in adjuvant arthritic rat at 25 mg/kg in noninjected 1 degree paw; type: functional; procedure, shortened: as §2
Rattus norvegicus [9] = assay: Prophylactic anti-inflammatory activity in adjuvant arthritic rat at 25 mg/kg in noninjected 2 degree paw; type: functional; procedure, shortened: as §2
Rattus norvegicus [10] = assay: Prophylactic anti-inflammatory activity in adjuvant arthritic rat at 50 mg/kg in noninjected 1 degree paw; type: functional; procedure, shortened: as §2
Rattus norvegicus [11] = assay: Prophylactic anti-inflammatory activity adjuvant arthritic rat at 50 mg/kg in noninjected 2 degree paw; type: functional; procedure, shortened: as §2
Rattus norvegicus [12] = assay: Anti-inflammatory activity against reverse passive […] reaction-synovitis in rat at 50 mg/kg oral dose; type: functional; procedure, shortened: as §1
Rattus norvegicus [13] = assay: Prophylactic oral administration in adjuvant arthritic rat model at 25 mg/kg in noninjected 2 degree paw; type: functional; procedure, shortened: as §2
[14] = Therapeutic oral administration in adjuvant arthritic rat model at 25 mg/kg in noninjected 2 degree paw; type: ADME, organism-based; set-up: dose 25 mg/kg, route oral
Procedure, shortened: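 Adjuvant arthritis (heat-killed M. tuberculosis in paraffin oil, 6 mg/mL, 0.1 mL into left hind paw) left to develop 7 days before first oral dose; treatment continued 35 days. Controls given methylcellulose; hind paw volumes measured by plethysmograph as Δ paw volume; % inhibition.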

Rattus norvegicus [15] = assay: Prophylactic anti-inflammatory activity in adjuvant arthritic rat at 6.25 mg/kg in noninjected 1 degree paw; type: functional; procedure, shortened: as §2
Rattus norvegicus [16] = assay: Prophylactic anti-inflammatory activity in adjuvant arthritic rat at 6.25 mg/kg in noninjected 2 degree paw; type: functional; procedure, shortened: as §2
Rattus norvegicus [17] = assay: Prophylactic anti-inflammatory activity in adjuvant arthritic rat at 45 mg/kg in noninjected 1 degree paw; type: functional; procedure, shortened: as §2
Rattus norvegicus [18] = assay: Prophylactic anti-inflammatory activity in adjuvant arthritic rat at 45 mg/kg in noninjected 2 degree paw; type: functional; procedure, shortened: as §2
[19] = Inhibition of guinea pig Phosphodiesterase; set-up: species or system Cavia porcellus
Cyclooxygenase = target: T1, Cyclooxygenase (Rattus norvegicus, UniProt P35355+Q63921); assay: Inhibitory activity against Prostaglandin G/H synthase in an in vitro rat neutrophil assay; type: protein assay
T1 sequence (P35355 whole entry): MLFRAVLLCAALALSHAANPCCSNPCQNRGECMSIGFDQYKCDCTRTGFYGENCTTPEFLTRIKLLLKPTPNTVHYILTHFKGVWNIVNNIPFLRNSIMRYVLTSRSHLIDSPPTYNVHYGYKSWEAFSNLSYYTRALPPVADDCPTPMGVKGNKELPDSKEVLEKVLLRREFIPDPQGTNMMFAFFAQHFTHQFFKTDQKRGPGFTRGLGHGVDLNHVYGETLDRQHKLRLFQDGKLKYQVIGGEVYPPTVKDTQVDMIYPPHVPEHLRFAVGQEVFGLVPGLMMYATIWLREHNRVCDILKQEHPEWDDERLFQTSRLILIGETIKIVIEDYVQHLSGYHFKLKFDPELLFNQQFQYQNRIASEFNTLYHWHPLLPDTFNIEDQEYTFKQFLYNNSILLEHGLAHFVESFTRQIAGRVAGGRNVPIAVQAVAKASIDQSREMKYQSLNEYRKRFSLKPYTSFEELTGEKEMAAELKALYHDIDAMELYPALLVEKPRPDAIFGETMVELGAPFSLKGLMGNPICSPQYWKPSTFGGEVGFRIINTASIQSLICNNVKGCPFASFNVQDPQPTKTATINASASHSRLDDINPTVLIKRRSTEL
T1 sequence (Q63921 whole entry): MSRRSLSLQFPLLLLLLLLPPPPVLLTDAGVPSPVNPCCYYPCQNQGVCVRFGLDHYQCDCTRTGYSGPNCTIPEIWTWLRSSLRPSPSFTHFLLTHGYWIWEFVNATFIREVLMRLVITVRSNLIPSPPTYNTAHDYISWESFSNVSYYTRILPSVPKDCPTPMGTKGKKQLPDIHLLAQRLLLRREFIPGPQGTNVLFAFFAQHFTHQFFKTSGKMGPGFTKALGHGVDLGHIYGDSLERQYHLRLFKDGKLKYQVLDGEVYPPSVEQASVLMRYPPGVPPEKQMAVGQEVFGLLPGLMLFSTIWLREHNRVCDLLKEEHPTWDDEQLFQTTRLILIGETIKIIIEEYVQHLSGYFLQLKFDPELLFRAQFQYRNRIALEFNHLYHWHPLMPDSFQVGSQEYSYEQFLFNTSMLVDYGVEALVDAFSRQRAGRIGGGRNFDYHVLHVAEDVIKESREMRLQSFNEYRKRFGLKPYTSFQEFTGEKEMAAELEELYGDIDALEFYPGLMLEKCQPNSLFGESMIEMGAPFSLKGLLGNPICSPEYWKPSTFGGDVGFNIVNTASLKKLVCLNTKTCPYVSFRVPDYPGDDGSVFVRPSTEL

Rattus norvegicus [20] = assay: Prophylactic oral administration in adjuvant arthritic rat model at 27 mg/kg in noninjected 2 degree paw; type: functional; procedure, shortened: as §2
Rattus norvegicus [21] = assay: Anti-inflammatory activity against reverse passive […] reaction-synovitis in rat at 100 mg/kg oral dose; type: functional; procedure, shortened: as §1
Rattus norvegicus [22] = assay: Prophylactic anti-inflammatory activity in adjuvant arthritic rat at 27 mg/kg in noninjected 1 degree paw; type: functional; procedure, shortened: as §2
Rattus norvegicus [23] = assay: Prophylactic anti-inflammatory activity in adjuvant arthritic rat at 27 mg/kg in noninjected 2 degree paw; type: functional; procedure, shortened: as §2
Rattus norvegicus [24] = assay: Prophylactic anti-inflammatory activity in adjuvant arthritic rat at 3 mg/kg in noninjected 1 degree paw; type: functional; procedure, shortened: as §2
Rattus norvegicus [25] = assay: Prophylactic anti-inflammatory activity in adjuvant arthritic rat at 3 mg/kg in noninjected 2 degree paw; type: functional; procedure, shortened: as §2
Rattus norvegicus [26] = assay: Prophylactic anti-inflammatory activity in adjuvant arthritic rat at 9 mg/kg in noninjected 2 degree paw; type: functional; procedure, shortened: as §2
Rattus norvegicus [27] = assay: Prophylactic anti-inflammatory activity in adjuvant arthritic rat at 9 mg/kg in noninjected 1 degree paw; type: functional; procedure, shortened: as §2

| Structure (SMILES) | inhibition in vivo at 50 mg/kg (Rattus norvegicus [1]) [%] | inhibition in vivo at 12.5 mg/kg (Rattus norvegicus [2]) [%] | inhibition in vivo at 25 mg/kg (Rattus norvegicus [4]) [%] | inhibition in vivo at 25 mg/kg (Rattus norvegicus [5]) [%] | inhibition in vivo at 50 mg/kg (Rattus norvegicus [6]) [%] | inhibition in vivo at 50 mg/kg (Rattus norvegicus [7]) [%] | further results |
| --- | --- | --- | --- | --- | --- | --- | --- |
| CCCc1c(O)n(Cc2ccccc2)c2nc3c(n2c1=O)C(=O)N(C)CN3C | 45 | 16 | 24 | 65 | 38 | 70 | inhibition in vivo at 12.5 mg/kg (Rattus norvegicus [3]): 38% |
| C=CCc1c(O)n(Cc2ccc(F)cc2)c2nc3c(n2c1=O)C(=O)N(C)CN3C | 40 |  |  |  | 10 | 49 |  |
| CCCc1c(O)n(Cc2ccc(F)cc2)c2nc3c(n2c1=O)C(=O)N(C)CN3C | 0 |  | 0 | 56 |  |  |  |
| CCOC(=O)Cc1c(O)n(Cc2ccccc2)c2nc3c(n2c1=O)C(=O)N(C)CN3C | 14 |  | 18 | 20 |  |  |  |
| CN1CN(C)c2nc3n(Cc4ccccc4)c(O)c(C(=O)Nc4ccccc4)c(=O)n3c2C1=O |  |  |  |  | -21 | 23 |  |
| CN1CN(C)c2nc3n(Cc4ccccc4)c(=O)/c(=C\O)c(=O)n3c2C1=O | 34 |  |  |  | 6 | 32 |  |
| CCCc1c(O)n(Cc2cccs2)c2nc3c(n2c1=O)C(=O)N(C)CN3C |  | 20 | 20 | 51 |  |  | inhibition in vivo at 12.5 mg/kg (Rattus norvegicus [3]): 13% |
| CN1CN(C)c2nc3n(Cc4ccc(F)cc4)c(O)cc(=O)n3c2C1=O | 9 | 22 |  |  |  |  | inhibition in vivo at 12.5 mg/kg (Rattus norvegicus [3]): 21%; inhibition in vivo at 25 mg/kg (Rattus norvegicus [8]): 36%; inhibition in vivo at 25 mg/kg (Rattus norvegicus [9]): 24%; inhibition in vivo at 50 mg/kg (Rattus norvegicus [10]): 37%; inhibition in vivo at 50 mg/kg (Rattus norvegicus [11]): 46% |
| CN1CN(C)c2nc3n(Cc4ccccc4)c(O)cc(=O)n3c2C1=O |  |  |  |  |  |  | inhibition in vivo at 50 mg/kg (Rattus norvegicus [12]): 0% |
| Cc1c(O)n(Cc2ccccc2)c2nc3c(n2c1=O)C(=O)N(C)CN3C | 0 | 0 | 0 | 22 | 46 | 69 | inhibition in vivo at 12.5 mg/kg (Rattus norvegicus [3]): 36% |
| CC(C)=CCSc1cc(=O)n2c3c(nc2n1Cc1ccccc1)N(C)CN(C)C3=O |  |  | -16 | 8 |  |  |  |
| C/C(=C/Cc1c(O)n(Cc2ccccc2)c2nc3c(n2c1=O)C(=O)N(C)CN3C)C(F)(F)F | 25 | 47 | 45 | 74 |  |  | ED50 (Rattus norvegicus [13]): 8.8 mg/kg; ED50 [14]: 4 mg/kg; inhibition in vivo at 12.5 mg/kg (Rattus norvegicus [3]): 64%; inhibition in vivo at 6.25 mg/kg (Rattus norvegicus [15]): 33%; inhibition in vivo at 6.25 mg/kg (Rattus norvegicus [16]): 60% |
| CC(C)=CCc1c(O)n(Cc2ccc(F)cc2)c2nc3c(n2c1=O)C(=O)N(C)CN3C | 18 |  |  | 49 |  |  | ED50 [14]: 7.6 mg/kg; inhibition in vivo at 25 mg/kg (Rattus norvegicus [8]): 24% |
| C/C=C/Cc1c(O)n(Cc2ccccc2)c2nc3c(n2c1=O)C(=O)N(C)CN3C | 0 | 20 | 24 | 40 | 44 | 71 |  |
| CSc1c(O)n(Cc2ccccc2)c2nc3c(n2c1=O)C(=O)N(C)CN3C | 10 |  |  |  | 33 | 61 |  |
| CC(C)CCc1c(O)n(Cc2ccccc2)c2nc3c(n2c1=O)C(=O)N(C)CN3C |  |  |  |  |  |  | inhibition in vivo at 45 mg/kg (Rattus norvegicus [17]): 23%; inhibition in vivo at 45 mg/kg (Rattus norvegicus [18]): 51% |
| COc1ccc(Cn2c(O)c(CC=C(C)C)c(=O)n3c4c(nc23)N(C)CN(C)C4=O)cc1 |  | 40 | 45 | 69 |  |  | ED50 (Rattus norvegicus [13]): 14 mg/kg; inhibition in vivo at 12.5 mg/kg (Rattus norvegicus [3]): 63% |
| CN1CN(C)c2nc3n(Cc4ccccc4)c(O)c(Cc4ccccc4)c(=O)n3c2C1=O | 5 |  | 34 | 49 | 46 | 63 |  |
| CN1CN(C)c2nc3n(Cc4ccccc4)c(O)c(CCO)c(=O)n3c2C1=O | 8 |  |  |  |  |  |  |
| CN1CN(C)c2nc3n(Cc4ccccc4)c(O)c(Sc4ccccc4)c(=O)n3c2C1=O |  |  |  |  | 15 | 23 |  |
| C#CCc1c(O)n(Cc2ccccc2)c2nc3c(n2c1=O)C(=O)N(C)CN3C | 6 |  | 35 | 21 | 36 | 13 |  |
| CN(C)/C=c1\c(=O)n(Cc2ccccc2)c2nc3c(n2c1=O)C(=O)N(C)CN3C | 27 |  |  |  |  |  |  |
| CN1CN(C)c2nc3n(Cc4ccccc4)c(O)c(C4C=CCCC4)c(=O)n3c2C1=O (centres undefined) | 16 | 9 | 12 | 15 | 13 | 13 | inhibition in vivo at 12.5 mg/kg (Rattus norvegicus [3]): 6% |
| Cn1c(=O)c2[nH]cnc2n(C)c1=O [AMINOPHYLLINE] |  |  |  |  |  |  | IC50 [19]: 30 µM |
| CC(C)=CCc1c(O)n(Cc2ccccc2)c2nc3c(n2c1=O)C(=O)N(C)CN3C |  |  |  |  |  |  | IC50 (Cyclooxygenase): 6 µM; IC50 [19]: 37 µM and 200 µM; ED50 [14]: 15 mg/kg; ED50 (Rattus norvegicus [20]): 6.02 mg/kg; inhibition in vivo at 100 mg/kg (Rattus norvegicus [21]): 20%; inhibition in vivo at 27 mg/kg (Rattus norvegicus [22]): 54%; inhibition in vivo at 27 mg/kg (Rattus norvegicus [23]): 92%; inhibition in vivo at 3 mg/kg (Rattus norvegicus [24]): 17%; inhibition in vivo at 3 mg/kg (Rattus norvegicus [25]): 47%; inhibition in vivo at 9 mg/kg (Rattus norvegicus [26]): 65%; inhibition in vivo at 9 mg/kg (Rattus norvegicus [27]): 33% |
